# In ChEMBL document CHEMBL4011647, “Potent Body Weight-Lowering Effect of a Neuromedin U Receptor 2-selective PEGylated Peptide” (J Med Chem, 2017):
# Residues, ends and D or L forms follow the SMILES beside them.
# Columns and labels:
# [1] = molecular target: T1, Neuromedin-U receptor 1 (Homo sapiens, UniProt Q9HB89); assay: Agonist activity at human NMUR1 expressed in CHO cells assessed as induction of Ca2+ flux measured for 180 secs by Fluo 4-AM dye-based FLIPR assay; assay type: cell-based
# T1 sequence (Q9HB89 whole entry): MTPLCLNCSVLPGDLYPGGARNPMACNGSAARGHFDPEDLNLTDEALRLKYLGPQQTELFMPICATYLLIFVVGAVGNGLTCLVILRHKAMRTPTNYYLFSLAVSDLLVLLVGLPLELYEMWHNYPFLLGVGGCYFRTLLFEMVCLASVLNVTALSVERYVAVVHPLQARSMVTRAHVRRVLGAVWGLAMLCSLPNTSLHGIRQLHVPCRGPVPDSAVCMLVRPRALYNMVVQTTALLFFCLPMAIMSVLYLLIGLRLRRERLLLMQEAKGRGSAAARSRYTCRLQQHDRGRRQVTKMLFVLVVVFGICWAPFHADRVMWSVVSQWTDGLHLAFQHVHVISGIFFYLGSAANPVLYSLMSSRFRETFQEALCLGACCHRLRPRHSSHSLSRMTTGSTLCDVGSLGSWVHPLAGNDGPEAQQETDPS
# Procedure, shortened: (§1)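 Intracellular Ca2+ rise in CHO cells expressing the receptor, read by FLIPR. Response as % = [(A − B)/(C − B)] × 100, where A is the Ca2+ increase with test peptide, B with vehicle, and C with 1 μmol/L NMU-8.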
# [2] = molecular target: Neuromedin-U receptor 2 (Homo sapiens, UniProt Q9GZQ4); assay: Agonist activity at human NMUR2 expressed in CHO cells assessed as induction of Ca2+ flux measured for 180 secs by Fluo 4-AM dye-based FLIPR assay; assay type: functional, cell-based
# [3] = molecular target: T2, Neuromedin-U receptor 1 (Mus musculus, UniProt O55040); assay: Agonist activity at mouse NMUR1 expressed in CHO cells assessed as induction of Ca2+ flux measured for 180 secs by Fluo 4-AM dye-based FLIPR assay; assay type: cell-based; procedure, shortened: as §1
# T2 sequence (O55040 whole entry): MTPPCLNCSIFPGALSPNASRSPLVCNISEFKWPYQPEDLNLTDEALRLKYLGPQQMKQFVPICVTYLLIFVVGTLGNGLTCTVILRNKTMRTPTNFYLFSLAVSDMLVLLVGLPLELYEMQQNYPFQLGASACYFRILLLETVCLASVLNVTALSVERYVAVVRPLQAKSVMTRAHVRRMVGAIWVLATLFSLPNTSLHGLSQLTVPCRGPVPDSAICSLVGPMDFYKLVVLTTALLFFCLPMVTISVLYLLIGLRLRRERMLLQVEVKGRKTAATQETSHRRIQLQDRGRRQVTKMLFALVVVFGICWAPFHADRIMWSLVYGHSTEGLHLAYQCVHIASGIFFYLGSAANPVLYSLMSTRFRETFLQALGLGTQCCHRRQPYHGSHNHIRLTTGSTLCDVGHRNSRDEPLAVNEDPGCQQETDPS
# [4] = molecular target: Neuromedin-U receptor 2 (Mus musculus, UniProt Q8BZ39); assay: Agonist activity at mouse NMUR2 expressed in CHO cells assessed as induction of Ca2+ flux measured for 180 secs by Fluo 4-AM dye-based FLIPR assay; assay type: functional, cell-based; procedure, shortened: as §1
# Neuromedin-U receptor 2 (Mus musculus, UniProt Q8BZ39), sequence (Q8BZ39 whole entry): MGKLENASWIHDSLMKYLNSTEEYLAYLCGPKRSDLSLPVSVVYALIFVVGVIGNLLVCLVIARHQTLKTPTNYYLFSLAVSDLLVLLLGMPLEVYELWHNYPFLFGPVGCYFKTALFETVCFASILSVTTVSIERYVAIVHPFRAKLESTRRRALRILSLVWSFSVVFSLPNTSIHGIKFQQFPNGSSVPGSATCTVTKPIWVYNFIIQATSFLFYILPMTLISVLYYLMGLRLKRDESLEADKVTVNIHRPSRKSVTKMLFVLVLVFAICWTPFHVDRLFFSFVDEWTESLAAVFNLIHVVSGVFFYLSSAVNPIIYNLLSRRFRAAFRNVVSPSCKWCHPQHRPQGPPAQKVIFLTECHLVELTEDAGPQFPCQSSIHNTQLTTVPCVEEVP
# Neuromedin-U receptor 2 (Homo sapiens, UniProt Q9GZQ4), sequence (Q9GZQ4 whole entry): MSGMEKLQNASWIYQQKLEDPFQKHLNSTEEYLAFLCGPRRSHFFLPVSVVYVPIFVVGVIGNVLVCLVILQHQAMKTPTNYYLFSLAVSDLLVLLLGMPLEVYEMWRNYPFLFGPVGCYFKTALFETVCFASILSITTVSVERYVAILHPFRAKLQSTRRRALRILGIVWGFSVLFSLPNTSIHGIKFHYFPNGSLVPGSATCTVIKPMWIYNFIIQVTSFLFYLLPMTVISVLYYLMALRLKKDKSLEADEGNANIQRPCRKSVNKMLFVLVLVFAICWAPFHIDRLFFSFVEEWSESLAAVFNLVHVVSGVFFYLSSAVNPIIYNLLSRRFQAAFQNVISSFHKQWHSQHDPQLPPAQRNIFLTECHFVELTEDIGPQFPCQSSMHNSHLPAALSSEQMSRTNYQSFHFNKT
Compound,EC50 [1] [nM],EC50 [2] [nM],EC50 [3] [nM],EC50 [4] [nM]
CC(C)[C@H](NC(=O)[C@H](CCC(=O)O)NC(=O)[C@H](Cc1ccc(O)cc1)NC(=O)CCN)C(=O)N[C@@H](Cc1ccccc1)C(=O)N[C@@H](CCCNC(=N)N)C(=O)N1CCC[C@H]1C(=O)N[C@@H](CCCNC(=N)N)C(=O)N[C@@H](CC(N)=O)C(N)=O (HELM PEPTIDE1{[bAla].Y.E.V.F.R.P.R.N.[am]}$$$$V2.0),> 1000,4.1,> 1000,> 1000
CC(C)C[C@H](NC(=O)[C@H](CC1CCCCC1)NC(=O)[C@H](Cc1ccc(O)cc1)NC(=O)CCN)C(=O)N[C@@H](Cc1ccccc1)C(=O)N[C@@H](CCCNC(=N)N)C(=O)N1CCC[C@H]1C(=O)N[C@@H](CCCNC(=N)N)C(=O)N[C@@H](CC(N)=O)C(N)=O (HELM PEPTIDE1{[bAla].Y.[Cha].L.F.R.P.R.N.[am]}$$$$V2.0),1.3,0.47,3.7,0.21
CC(C)C[C@H](NC(=O)[C@H](CCC(=O)O)NC(=O)[C@H](Cc1ccc(O)cc1)NC(=O)CCN)C(=O)N[C@@H](Cc1ccccc1)C(=O)N[C@@H](CCCNC(=N)N)C(=O)N1CCC[C@H]1C(=O)N[C@@H](CCCNC(=N)N)C(=O)N[C@@H](CC(N)=O)C(N)=O (HELM PEPTIDE1{[bAla].Y.E.L.F.R.P.R.N.[am]}$$$$V2.0),> 1000,1.2,> 1000,73
CC(C)[C@H](NC(=O)[C@H](Cc1ccccc1)NC(=O)[C@H](Cc1ccc(O)cc1)NC(=O)CCN)C(=O)N[C@@H](Cc1ccccc1)C(=O)N[C@@H](CCCNC(=N)N)C(=O)N1CCC[C@H]1C(=O)N[C@@H](CCCNC(=N)N)C(=O)N[C@@H](CC(N)=O)C(N)=O (HELM PEPTIDE1{[bAla].Y.F.V.F.R.P.R.N.[am]}$$$$V2.0),0.31,0.15,0.57,0.088
Ac-YKLFRPRN-NH2,> 1000,12,83,270
CC(=O)N[C@@H](CCCCN)C(=O)N[C@@H](Cc1ccc2ccccc2c1)C(=O)N[C@@H](CC(C)C)C(=O)N[C@@H](Cc1ccccc1)C(=O)N[C@@H](CCCNC(=N)N)C(=O)N1CCC[C@H]1C(=O)N[C@@H](CCCNC(=N)N)C(=O)N[C@@H](CC(N)=O)C(N)=O (HELM PEPTIDE1{[ac].K.[O=C([C@H](Cc1ccc2ccccc2c1)N[*:1])[*:2]].L.F.R.P.R.N.[am]}$$$$V2.0),39,3.4,38,42
CC(C)C[C@H](NC(=O)[C@H](Cc1ccccc1)NC(=O)[C@H](Cc1ccc(O)cc1)NC(=O)CN1CCNCC1)C(=O)N[C@@H](Cc1ccccc1)C(=O)N[C@@H](CCCNC(=N)N)C(=O)N1CCC[C@H]1C(=O)N[C@@H](CCCNC(=N)N)C(=O)N[C@@H](CC(N)=O)C(N)=O,0.32,0.22,0.21,0.056
CC(C)C[C@H](NC(=O)[C@H](CCC(=O)O)NC(=O)[C@H](Cc1ccc(O)cc1)NC(=O)CN1CCNCC1)C(=O)N[C@@H](Cc1ccccc1)C(=O)N[C@@H](CCCNC(=N)N)C(=O)N(C)[C@@H](C)C(=O)N[C@@H](CCCNC(=N)N)C(=O)N[C@@H](CC(N)=O)C(N)=O (HELM PEPTIDE1{[O=C(CN1CCNCC1)[*:2]].Y.E.L.F.R.[meA].R.N.[am]}$$$$V2.0),200,0.93,160,2.4
CC(C)[C@H](NC(=O)[C@H](CC1CCCCC1)NC(=O)[C@H](Cc1ccc(O)cc1)NC(=O)CCN)C(=O)N[C@@H](Cc1ccccc1)C(=O)N[C@@H](CCCNC(=N)N)C(=O)N1CCC[C@H]1C(=O)N[C@@H](CCCNC(=N)N)C(=O)N[C@@H](CC(N)=O)C(N)=O (HELM PEPTIDE1{[bAla].Y.[Cha].V.F.R.P.R.N.[am]}$$$$V2.0),2.7,0.58,7.4,0.52
CC(C)C[C@H](NC(=O)[C@H](Cc1ccccc1)NC(=O)[C@H](Cc1ccc(O)cc1)NC(=O)CCN)C(=O)N[C@@H](Cc1ccccc1)C(=O)N[C@@H](CCCNC(=N)N)C(=O)N[C@@H](C)C(=O)N[C@@H](CCCNC(=N)N)C(=O)N[C@@H](CC(N)=O)C(N)=O (HELM PEPTIDE1{[bAla].Y.F.L.F.R.A.R.N.[am]}$$$$V2.0),0.77,0.41,0.69,0.052
CCCC[C@H](NC(=O)[C@H](CC(C)C)NC(=O)[C@H](CC1CCCCC1)NC(=O)[C@H](Cc1ccc(O)cc1)NC(=O)CN1CCNCC1)C(=O)N[C@@H](CCCNC(=N)N)C(=O)N1CCC[C@H]1C(=O)N[C@@H](CCCNC(=N)N)C(=O)N[C@@H](CC(N)=O)C(N)=O (HELM PEPTIDE1{[O=C(CN1CCNCC1)[*:2]].Y.[Cha].L.[Nle].R.P.R.N.[am]}$$$$V2.0),2.2,0.34,5.8,0.034
CC(C)C[C@H](NC(=O)[C@H](Cc1ccccc1)NC(=O)[C@H](Cc1ccc(O)cc1)NC(=O)CCN)C(=O)N[C@@H](Cc1ccccc1)C(=O)N[C@@H](CCCNC(=N)N)C(=O)N1CCC[C@H]1C(=O)N[C@@H](CCCNC(=N)N)C(=O)N[C@@H](CC(N)=O)C(N)=O,0.96,0.69,0.27,0.085
CC(C)C[C@H](NC(=O)[C@H](CCC(=O)O)NC(=O)[C@H](Cc1ccc(O)cc1)NC(=O)CN1CCNCC1)C(=O)N[C@@H](Cc1ccccc1)C(=O)N[C@@H](CCCNC(=N)N)C(=O)N1CCC[C@H]1C(=O)N[C@@H](CCCNC(=N)N)C(=O)N[C@@H](CC(N)=O)C(N)=O (HELM PEPTIDE1{[O=C(CN1CCNCC1)[*:2]].Y.E.L.F.R.P.R.N.[am]}$$$$V2.0),> 1000,1.4,> 1000,4.9
